Assay outcomes deposited in PubChem BioAssay by several laboratories.
Rows were chosen to be rich in hits. Some 1% of all compounds tested hit in one or more screens of this group.
INS-1E GSIS act = primary screen for activators of insulin secretion dependent on glucose, INS-1E cells, GLuc reporter luminescence. INS-1E GLuc reporter insulin secretion, 2-3 h. 370,000 compounds, 0.61% hits. AID 743287. activation, % at 16.6 µM;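 active = lowest replicate activation of at least 40%, so every replicate reaches that level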;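 note: 0% = median of neutral control wells and 100% = median of IBMX positive control wells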
XiGFP reactiv = activators of X-chromosome reactivation in mouse fibroblasts; 360,000 compounds, 0.055% hits; XiGFP mouse fibroblasts, % GFP-positive cells imaging, 3 d; cells co-treated with 5-aza-dC sensitizer; scaled so ellipticine positive control = 100%; activation, % at 7.58 µM; AID 743238;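 active = mean normalized replicate activation at least 10% and every replicate at or above 10%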;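 note: 0% = median of on-plate neutral control wells and 100% = ellipticine 6 µM median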
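Material: XiGFP fibroblasts, SV40-immortalized. Buffer or medium: DMEM plus 5-aza-dC sensitizer. Compound: single concentration per compound, delivered by pin transfer. Times: 3 days compound exposure. Controls: ellipticine 6 µM.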
CaV13 ICDI inh = Disruptors of the CACNA1D IQ motif to Ca2+-dependent inactivation inhibitor domain association, primary screening, Förster resonance energy transfer in intact living …; HEK cells, CFP/YFP FRET ICDI-IQ, plate reader, 10 min; percent FRET-ratio fall versus neutral wells; inhibition, % at 12.3 µM; AID 743397; 340,000 compounds, 0.098% hits;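 active = mean replicate inhibition of at least 30% and at least 1% of replicates passing that level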;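 note: 0% = median of the neutral control wells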
GAA850 FXN act = increases GAA850 frataxin promoter reporter activity; HEK293 lucGAA850 FXN promoter luciferase reporter, 24 h; percent of 10 µM SAHA response; activation, % at 6 µM; 360,000 compounds, 0.56% hits;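 active = activation above the average of all compounds screened plus 3 SD, cutoff fixed separately per campaign, cut at about 7.5% in these data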;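 note: 0% = DMSO wells and 100% = 10 µM SAHA wells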
Starred values were filed as active, the others as inactive; x = not tested or not shown; ! = a repeat was not active.

SMILES | INS-1E GSIS act | XiGFP reactiv | CaV13 ICDI inh | GAA850 FXN act
CC1CN(c2cc([N+](=O)[O-])ccc2Cl)CC(C)N1 (stereo not drawn) | 41* | 0 | 6 | 1
CCNc1nc(Cl)nc(NC(C)C)n1 | 71* | 1 | -3 | 2
CC(C)NC(=O)N1CC2C(c3ccccc3)C(C1)N2C (stereo not drawn) | 16 | 0 | x | x
O=C(c1cccc2ccccc12)C1CCCN(Cc2ccon2)C1 (stereo not drawn) | 40* | 27* | -5 | -1
CCCCn1c(O)c(/C=C2/C=CC=N2)c(=O)[nH]c1=O | 56* | 0 | -2 | -1
C[C@]12CCC3C(CCC4=C/C(=N/OCC(=O)NC(CCC(=O)O)C(=O)O)CC[C@@]43C)C1CCC2O (stereo partly drawn) | 44* | 0 | -20 | 0
CCOC(=O)C1C(OC(=O)c2ccccc2)CC2CCC1N2C (stereo not drawn) | 41* | x | x | -3
COc1cccc(-c2ccc3n(c2=O)C[C@H]2[C@H](CO)[C@@H](C(=O)O)[C@@H]3N2Cc2ccccc2F)c1 | -1 | 0 | x | x
COC(=O)[C@H]1[C@H](CO)[C@H]2Cn3c(ccc(-c4ccncc4)c3=O)[C@@H]1N2S(=O)(=O)c1ccccc1F | 6 | 0 | x | x
CC(C)OP(=O)(O)NC(=O)c1ccccc1 | 1 | 0 | 167* | 0
O=[N+]([O-])/C=C/c1c(Cl)cccc1Cl | x | 0 | -3 | 9.0*
CN1C2CCC1C(C(=O)O)C(OC(=O)c1ccccc1)C2 (stereo not drawn) | 40* | x | x | -1
COC(=O)[C@@H]1[C@@H](CO)[C@@H]2Cn3c(ccc(-c4cccc(F)c4)c3=O)[C@H]1N2C(=O)CC1CC1 | 20 | 0 | x | x
CSc1ncc(Br)c(N2CC2)n1 | 42* | 0 | -4 | 2
CC=Cc1ccc2n(c1=O)C[C@@H]1[C@@H](CO)[C@H](C(=O)OC)[C@H]2N1S(=O)(=O)c1ccccc1C (mixture of isomers) | 2 | 0 | x | x
FC(F)(F)CN1C[C@@H]2C(c3ccccc3)[C@H](C1)N2CC1CC1 (stereo partly drawn) | 6 | 0 | x | x
N#CC1=C(N)Oc2cc(O)ccc2C1c1ccc2c(c1)OCO2 (stereo not drawn) | 16 | 0 | 144* | 3
FC(F)(F)CN1C[C@@H]2C(c3ccc(Br)cc3)[C@H](C1)N2CC1CC1 (stereo partly drawn) | 3 | 0 | x | x
CN(C)[C@@H]1C(=O)C(C(N)=O)=C(O)[C@@]2(O)C(=O)C3=C(O)c4c(O)cccc4[C@@](C)(O)C3C[C@@H]12 (stereo partly drawn) | x | 0 | -5 | 19*
CCN(CC)c1ccc(N=Cc2c(O)n(-c3ccccc3)c(=O)[nH]c2=O)cc1 | x | 0 | -27 | -1
CCN1[C@@H]2Cn3c(ccc(-c4ccc(OC)cc4)c3=O)[C@H]1[C@@H](C(=O)OC)[C@@H]2CO | 12 | 0 | x | x
COC(=O)C[C@@H]1CC[C@H]2NC[C@@H](O)COC[C@@H]2O1 | -10 | 0 | x | x
Nc1c(Br)cc2c3c(cccc13)-c1ccccc1-2 | -52 | 27* | -17 | x
Cc1nc2ccccc2c(=O)n1-c1ccc(Cl)c(Cl)c1 | 40* | 0 | -19 | 2
O=c1[nH]c2cc(Cl)ccc2n1C1CCN(Cc2ccc(-c3nc4ccc(F)cc4nc3-c3ccccc3)cc2)CC1 | -17 | 0 | -5 | x
SMILES | INS-1E GSIS act | XiGFP reactiv | CaV13 ICDI inh | GAA850 FXN act
c1ccc2c(c1)-c1cccc3cccc-2c13 | 15 | x | x | -2
C[C@]12CCC3C(CCC4=C/C(=N/OCC(=O)NC(CCC(N)=O)C(=O)O)CC[C@@]43C)C1CCC2O (stereo partly drawn) | 10 | 0 | -13 | 0
CN1[C@@H]2CN(CC3CC3)C[C@H]1C2c1ccc(Br)cc1 (stereo partly drawn) | -18 | 0 | x | x
CC(=O)N1C[C@@H]2C(c3ccccc3)[C@H](C1)N2C (stereo partly drawn) | -8 | 0 | x | x
COC(=O)[C@H]1[C@H](CO)[C@H]2Cn3c(cccc3=O)[C@@H]1N2Cc1nccs1 | 2 | 0 | x | x
NC(N)=Nc1ccc2[nH]c3c(c2c1)C[C@@]1(O)[C@H]2Cc4ccc(O)c5c4[C@@]1(CCN2CC1CC1)[C@H]3O5 | x | x | x | 11*
C=CCSc1nc2c(c(-c3ccsc3)c1C#N)CN(C)CC2 | 46* | 0 | -3 | 2
CC(=NC(C)c1ccccc1)c1c(O)[nH]c(=O)[nH]c1=O (stereo not drawn) | 104* | x | -5 | 7
Cc1nn(Cc2ccc(Cl)cc2Cl)c(Cl)c1C(=O)Nc1ccc(OC(F)F)cc1 | 71* | 0 | -4 | -1
Cc1ccccc1-c1ccc([C@@H]2[C@H](CO)N3CCCCN(C(=O)Cc4ccccn4)C[C@@H]23)cc1 | -23 | 0 | x | x
O=C(Cc1ccccn1)N1CC2(C1)[C@@H](c1ccccc1)[C@@H](CO)N2Cc1ccccn1 | 0 | 0 | x | x
CCOC(=O)[C@]12Cc3cc(C)ccc3[C@H]1N(C1CCCCC1)C(=O)c1cc(OC)ccc12 | 2 | 3 | -5 | x
CC(C)[N+](C)(CCC(C(N)=O)(c1ccccc1)c1ccccc1)C(C)C | 48* | 0 | -5 | 0
Cc1cc(Cl)ccc1C(=O)C1CCCN(Cc2ccon2)C1 (stereo not drawn) | 8 | 0 | -7 | 0
CC(C)c1cc(Br)c(NC(=O)Nc2cccnc2)c(Br)c1 | 115* | 0 | -20 | 0
Clc1ccc(COC(Cn2ccnc2)c2ccc(Cl)cc2Cl)c(Cl)c1 (stereo not drawn) | 49*! | 0 | -4 | -3
CCOC(=O)[C@]12Cc3cc(OC)ccc3[C@H]1N(C1CCCCC1)C(=O)c1cc(OC)ccc12 | 325* | 0 | -6 | x
COc1ccc(CC2c3cc(OC)c(OC)cc3CCN2C)cc1O (stereo not drawn) | 43* | 0 | -13 | 3
COC(=O)C1C2CC[C@@H](CC1OC(=O)c1ccccc1)N2 (stereo partly drawn) | x | x | x | 0
CCC(=O)C(CCN1CCOCC1)(c1ccccc1)c1ccccc1 | -1 | 0 | -4 | 0
Cc1ccc(-n2c(C)nc3ccccc3c2=O)cc1C | 9 | 0 | -16 | 1
Cc1cccc2nc(-c3ccccc3)c(-c3ccc(CN4CCC(n5c(=O)[nH]c6cc(Cl)ccc65)CC4)cc3)nc12 | 42* | 0 | -14 | x
C=CCN1[C@@H]2CN(C(=O)NC(C)C)C[C@H]1C2c1ccc(Br)cc1 (stereo partly drawn) | 0 | 1 | x | x
CCN(CC)c1ccc(N=Cc2c(O)n(Cc3ccccc3)c(=O)[nH]c2=O)cc1 | 41* | 0 | -5 | -1
O=C1CC[C@@]2(O)[C@H]3Cc4ccc(O)c5c4[C@@]2(CCN3CC2CC2)C1O5 (stereo partly drawn) | 9 | x | x | x
